ChEMBL document CHEMBL1124613, “Synthesis, tubulin binding, antineoplastic evaluation, and structure-activity relationship of oncodazole analogues” (J Med Chem, 1989)
pIC50: −log10 of the molar value.

What was measured:
B16 = experiment: Inhibition B16 melanoma cell monolayer proliferation; assay type: functional, cell-based; conditions: Mus musculus
How it was run: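 Mouse B16 melanoma cells grown as monolayers with continuous 72-h exposure to compound. IC50 is the concentration that inhibits proliferation by 50%.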

Tubulin alpha chain = Tubulin alpha chain (Sus scrofa, UniProt P02550); experiment: Displacement of 5.8 uM [3H]-oncodazole from homogeneous tubulin.
Tubulin alpha chain, sequence (P02550 whole entry, looked up): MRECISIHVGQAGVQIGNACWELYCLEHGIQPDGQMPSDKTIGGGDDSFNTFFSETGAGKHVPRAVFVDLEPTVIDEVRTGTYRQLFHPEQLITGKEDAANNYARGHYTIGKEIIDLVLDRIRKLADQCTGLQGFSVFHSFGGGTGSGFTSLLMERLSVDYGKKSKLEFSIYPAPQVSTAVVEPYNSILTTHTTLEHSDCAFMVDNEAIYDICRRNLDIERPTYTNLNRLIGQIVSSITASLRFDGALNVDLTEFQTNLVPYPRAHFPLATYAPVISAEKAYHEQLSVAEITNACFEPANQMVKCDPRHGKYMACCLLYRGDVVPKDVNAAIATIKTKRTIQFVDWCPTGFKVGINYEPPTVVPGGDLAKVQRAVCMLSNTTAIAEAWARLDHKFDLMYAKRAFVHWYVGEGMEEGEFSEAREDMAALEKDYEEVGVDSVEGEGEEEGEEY
How it was run: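 Equilibrium binding to soluble, homogeneous tubulin, measured by displacement of 5.8 μM [³H]oncodazole. IC50 (μM) is the concentration that displaces the label, given as mean ± SEM.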

Mus musculus [1] = experiment: In vivo Maximum tolerated dose in syngeneic B6D2F1 female mice bearing ip implanted P388 leukemia.; assay type: functional
How it was run: (§1)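 Female B6D2F1 mice given ip implants of 10⁶ P388 leukemia cells. Drug given ip on days 1-5 after implantation at 320-20 mg/kg per day; maximally tolerated dose reported in mg/kg per day. Percent increase in lifespan taken at that dose from median survival time versus untreated controls. Under 25% increase counts as negative.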

Mus musculus [2] = experiment: In vivo percent increase in life span at Maximum tolerated dose in syngeneic B6D2F1 female mice bearing ip implanted P388 leukemia; Negative; assay type: functional; how it was run: as §1
Mus musculus [3] = experiment: In vivo percent increase in life span at Maximum tolerated dose in syngeneic B6D2F1 female mice bearing ip implanted P388 leukemia.; assay type: functional; how it was run: as §1
Mus musculus [4] = experiment: Compound was tested in vivo for percent increase in life span at Maximum tolerated dose in syngeneic B6D2F1 female mice bearing intraperitoneally implanted P388 leukemia (exp 2); assay type: functional; how it was run: as §1

Compound	pIC50 (B16)	pIC50 (Tubulin alpha chain)	MTD (Mus musculus [1])	ILS (Mus musculus [2])	ILS (Mus musculus [3])	ILS (Mus musculus [4])
COC(=O)Nc1nc2cc(C(=O)c3cc(CO)cs3)ccc2[nH]1	5.74	4.66	–	–	–	–
COC(=O)Nc1nc2cc(C(=O)c3cc(CC(=O)O)cs3)ccc2[nH]1	5.70	3.35	80 mg/kg	<25%	–	–
CCCOC(=O)Nc1nc2cc(C(=O)c3cccs3)ccc2[nH]1	6.30	–	>320 mg/kg	<25%	–	–
COC(=O)Nc1nc2cc(C(=O)c3cccs3)ccc2n1C	4.70	–	160 mg/kg	<25%	–	–
COC(=O)Nc1nc2cc(C(=O)c3ccc(C)s3)ccc2[nH]1	5.00	–	160 mg/kg	<25%	–	–
COC(=O)Nc1nc2cc(C(=O)c3cccs3)ccc2n1CCN	4.52	–	80 mg/kg	<25%	–	–
COC(=O)Nc1nc2ccc(C(=O)c3cc(C([N+]#N)C(F)(F)F)cs3)cc2[nH]1 (centres undefined)	6.85	5.08	–	–	–	–
COC(=O)Nc1nc2cc(C(=O)c3cc(C)cs3)ccc2[nH]1	7.00	4.75	80 mg/kg	–	95%	–
COC(=O)Nc1nc2cc(C(=O)c3cccs3)c(C)cc2[nH]1	5.10	–	>320 mg/kg	<25%	–	–
COC(=O)N(C)c1nc2cc(C(=O)c3cccs3)ccc2[nH]1	4.30	–	40 mg/kg	<25%	–	–
COC(=O)Nc1nc2cc(C(=O)c3cc(CC#N)cs3)ccc2[nH]1	7.70	5.54	160 mg/kg	–	80%	80%
COC(=O)Nc1nc2cc(C(=O)c3cc(CNC(=O)OC(C)(C)C)cs3)ccc2[nH]1	6.30	4.63	160 mg/kg	<25%	–	–
COC(=O)Nc1nc2cc(C(=O)c3cc(CC(=O)OC(C)(C)C)cs3)ccc2[nH]1	7.15	5.12	160 mg/kg	–	105%	–
COC(=O)Nc1nc2ccc(C(=O)c3cc(COC(=O)c4ccccc4)cs3)cc2[nH]1	–	5.71	–	–	–	–
COC(=O)Nc1nc2cc(C(=O)c3cc(C(=O)C(F)(F)F)cs3)ccc2[nH]1	6.85	4.80	–	–	–	–
COC(=O)Nc1nc2cc(C(=O)c3cccs3)ccc2n1CCCCN	4.52	–	80 mg/kg	<25%	–	–
CCOC(=O)Cc1csc(C(=O)c2ccc3[nH]c(NC(=O)OC)nc3c2)c1	7.70	6.06	80 mg/kg	–	55%	55%
COC(=O)Nc1nc2cc(C(=O)c3cccs3)ccc2n1CCNC(=O)OCc1ccccc1	4.70	–	–	–	–	–
COC(=O)Nc1nc2c(C)c(C(=O)c3cccs3)ccc2[nH]1	5.40	3.97	40 mg/kg	<25%	–	–
CCOC(=O)Nc1nc2cc(C(=O)c3cccs3)ccc2[nH]1	6.70	–	160 mg/kg	<25%	–	–
COC(=O)Nc1nc2cc(C(=O)c3cc(CC(=O)NCCN)cs3)ccc2[nH]1	< 4.15	–	80 mg/kg	<25%	–	–
COC(=O)Nc1nc2cc(C(=O)c3cc(CN)cs3)ccc2[nH]1	5.70	3.92	20 mg/kg	<25%	–	–
COC(=O)Cc1csc(C(=O)c2ccc3[nH]c(NC(=O)OC)nc3c2)c1	7.40	5.30	30 mg/kg	–	65%	–
COC(=O)Nc1nc2c(C)cc(C(=O)c3cccs3)cc2[nH]1	7.22	6.07	30 mg/kg	–	45%	50%
CC(C)OC(=O)Nc1nc2cc(C(=O)c3cccs3)ccc2[nH]1	6.70	4.85	320 mg/kg	–	45%	30%
COC(=O)Nc1nc2cc(C(=O)c3cc(CC(=O)OCc4ccccc4)cs3)ccc2[nH]1	–	5.28	–	–	–	–
COC(=O)Nc1nc2cc(C(=O)c3sccc3C)ccc2[nH]1	5.70	–	>320 mg/kg	<25%	–	–
COC(=O)Nc1nc2cc(C(=O)c3cccs3)ccc2[nH]1 [NOCODAZOLE]	7.00	5.24	80 mg/kg	–	75%	–
COC(=O)Nc1nc2ccc(C(=O)c3cccs3)cc2n1C [NOCODOZOLE]	4.40	–	>320 mg/kg	<25%	–	–
